Positions count from the first letter of the chain named. In names and notes the source's numbering stands. Entries after “also recorded” stand apart in the source; their conditions may differ. Where a SMILES comes first, the peptide text is derived from it. Bridges are numbered along the chain shown (N, C = ends). Where no end group is shown, it is not given here.
What was measured:
human erythrocyte ghosts [1] = test: Peptide resealing into red cells, morphology by light microscopy; type: cell-based; conditions: peptide 0, 6, 12 or 30 μM resealed 45 min at 37°C; 100x oil immersion
human erythrocyte ghosts [2] = test: Ektacytometry of resealed ghosts; type: cell-based; conditions: 6 or 15 μM cyclic peptide resealed; elongation index vs shear stress
Procedure, shortened: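 Washed human red cells from ACD-anticoagulated volunteer blood, with buffy coat and plasma removed, were suspended in PBS/5 mM glucose/2 mM MgCl2 with cyclized test peptide or without (control). Cells were flash-frozen in liquid N2 for 40 s, thawed at room temperature, then resealed 45 min at 37°C. Ghosts were washed in PBS/glucose/0.5% BSA and assessed by ektacytometry as elongation index under gradually increasing shear stress.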

[3] = target: T1, GST-D3D4-ankyrin (GST fusion construct of the D3D4 domain of ankyrin), wild type (human, UniProt P16157 402-827); test: pull-down
T1 sequence: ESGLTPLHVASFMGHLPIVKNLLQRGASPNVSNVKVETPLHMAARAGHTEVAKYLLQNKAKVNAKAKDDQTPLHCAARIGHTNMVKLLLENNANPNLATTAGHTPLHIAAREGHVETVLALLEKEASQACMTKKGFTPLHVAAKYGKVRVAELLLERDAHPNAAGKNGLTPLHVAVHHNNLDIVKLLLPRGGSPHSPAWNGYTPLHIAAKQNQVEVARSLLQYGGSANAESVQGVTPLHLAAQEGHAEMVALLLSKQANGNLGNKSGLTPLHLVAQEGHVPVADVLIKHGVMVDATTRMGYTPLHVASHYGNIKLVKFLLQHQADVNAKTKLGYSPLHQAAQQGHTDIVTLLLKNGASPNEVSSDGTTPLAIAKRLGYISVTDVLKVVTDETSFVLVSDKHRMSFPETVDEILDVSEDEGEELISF

cdB3 = test: Binding of native or mutated GST-D3D4 ankyrin to His-tagged cdB3; design: species or system human; conditions: GST activity, n=2
Procedure, shortened: (§1)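 His6-tagged cdB3 (wild type or loop-deletion mutant) and GST-D3D4 ankyrin (wild type or charge-reversal mutant) were expressed in E. coli BL21(DE3)pLysS and purified. cdB3 was incubated at 4°C with increasing GST-ankyrin in pH 8.0 phosphate/KCl/imidazole buffer with 10% sucrose, 1 mg/ml BSA and PMSF. Complexes were captured on Co2+-NTA beads for 2 h, washed 3x and eluted with 250 mM imidazole. Equal cdB3 loading was checked by anti-cdB3 blot, and bound ankyrin was quantified by GST activity.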

GST-D3D4-ankyrin [4] = test: His-tag pull-down on Co2+-NTA agarose, bound GST-D3D4-ankyrin by GST activity; type: binding, human; conditions: immobilized cdB3 variants, pH 8.0, n=2
Procedure, shortened: as §1

[5] = target: T1, GST-D3D4-ankyrin (GST fusion construct …); test: pull-down; remark: listed apart in the source
GST-D3D4-ankyrin [6] = type: binding, human; conditions: increasing concentrations of GST-D3D4-ankyrin; anti-ankyrin polyclonal antibodies
GST-ankyrin = type: binding, human; conditions: GST-ankyrin 1 μM on glutathione-beads; cdB3 or mutant 1 μM; anti-cdB3 antibody
Procedure, shortened: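 Purified GST-ankyrin was immobilized on glutathione beads and incubated 2 h with His6-tagged wild-type or mutant cdB3 expressed in E. coli. Beads were washed 3x with binding buffer, and captured cdB3 was quantified by dot blot with a locally prepared polyclonal anti-cdB3 antibody.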

[7] = tested on: glyceraldehyde-3-phosphate dehydrogenase (GAPDH); conditions: 2 μg/mL GAPDH, 2 min at room temperature, pH 7.0; 10 mM imidazole acetate; absorbance change at 340 nm
AUC = target: the molecule itself; test: AUC

CSCC[C@@H]1NC(=O)[C@H](C(C)C)NC(=O)[C@H](CC(C)C)NC(=O)[C@H](CCC(=O)O)NC(=O)[C@@H](N)CSSC[C@@H](C(=O)O)NC(=O)[C@H](CC(C)C)NC(=O)[C@H](CCC(=O)O)NC(=O)[C@H](CCC(N)=O)NC(=O)[C@H](CC(N)=O)NC(=O)[C@H](CCCCN)NC(=O)[C@H](CCC(=O)O)NC(=O)[C@H](CC(=O)O)NC1=O [cyclized peptide] (HELM PEPTIDE1{C.E.L.V.M.D.E.K.N.Q.E.L.C}$PEPTIDE1,PEPTIDE1,1:R3-13:R3$$$V2.0; N-terminus and C-terminus assumed)
effect on red cell membrane morphology (in words) (human erythrocyte ghosts [1]): membrane blebbing and a gradual decrease in membrane surface area; also recorded: extensive vesiculation at higher peptide concentrations | effect on membrane deformability (in words) (human erythrocyte ghosts [2]): compromised membrane deformability

CELVMDEKNQELC (disulfide 1-13) [cyclized loop 1 peptide (residues 63–73 of cdB3 with a cysteine at each end, disulfide-bonded)]
IC50 [3]: ~15 µM

B1: mutated ankyrin: D3D4 domain of ankyrin with the four mutations N601D, K611E, E645K, and Q634E (protein)
chain: T1 sequence with N200D, K210E, Q233E, E244K
modifications: left off: GST, end not stated, kept
affinity of mutated ankyrin for cdB3 (in words) (cdB3; N601D, K611E, Q634E, E645K mutant): unable to bind cdB3

B2: Wild-type ankyrin: GST fusion construct of the D3D4 domain of ankyrin (protein)
chain: T1 sequence
modifications: left off: GST, end not stated, kept
Kd (cdB3; read-out: apparent dissociation constant of ankyrin for cdB3): ~0.4 µM

B3: double loop deleted (ΔL1 + ΔL2) cdB3: combination of loop 1 and loop 2 deletion mutant (protein)
chain: MEELQDDYEDMMEENLEQEEYEDPDIPESQMEEPAAHDTEATATDYHTTSHPGTHKVYVELQGGRWMEAARWVQLEENLGENGAWGRPHLSHLTFWSLLELRRVFTKGTVLLDLQETSLAGVANQLLDRFIFEDQIRPQDREELLRALLLKHSHAGELEALGGVKGGQPLLPQHSSLETQLFCEQGDGGTEGHSPSGILEKIPPDSEATLVLVGRADFLEQPVLGFVRLQEAAELEAVELPVPIRFLFVLLGPEAPHIDYTQLGRAAATLMSERVFRIDAYMAQSRGELLHSLEGFLDCSLVLPPTDAPSEQALLSLVPVQRELLRRRYQSSPAKPDSSFYKGLDLNGGPDDPLQQTGQLF
modifications: left off: His6, C-terminal, kept
affinity for GST-ankyrin (in words) (GST-D3D4-ankyrin [4]): no affinity could be detected

B4: cytoplasmic domain of band 3 (cdB3), wild type, with COOH-terminal His6-tag (domain or fragment, human)
chain: MEELQDDYEDMMEENLEQEEYEDPDIPESQMEEPAAHDTEATATDYHTTSHPGTHKVYVELQELVMDEKNQELRWMEAARWVQLEENLGENGAWGRPHLSHLTFWSLLELRRVFTKGTVLLDLQETSLAGVANQLLDRFIFEDQIRPQDREELLRALLLKHSHAGELEALGGVKPAVLTRSGDPSQPLLPQHSSLETQLFCEQGDGGTEGHSPSGILEKIPPDSEATLVLVGRADFLEQPVLGFVRLQEAAELEAVELPVPIRFLFVLLGPEAPHIDYTQLGRAAATLMSERVFRIDAYMAQSRGELLHSLEGFLDCSLVLPPTDAPSEQALLSLVPVQRELLRRRYQSSPAKPDSSFYKGLDLNGGPDDPLQQTGQLF
Kd [5]: ~0.4 µM

B5: native cdB3: cytoplasmic domain of band 3 (protein)
chain: B4 chain
modifications: left off: His6, C-terminal, kept
GST-ankyrin binding by dot blot (in words) (GST-D3D4-ankyrin [6]): usual prominent binding | affinity for immobilized GST-ankyrin by dot blot (in words) (GST-ankyrin): strong affinity | inhibition of GAPDH [7]: 90%

CELVMDEKNQELC [linear loop 1 peptide (residues 63–73 of cdB3 with a cysteine at each end, reduced)]
IC50 [3]: 55 µM

B6: cdB3 ΔL1 (cdB3 with loop 1, residues 63–73, replaced by a diglycine bridge) (domain or fragment, human)
chain: MEELQDDYEDMMEENLEQEEYEDPDIPESQMEEPAAHDTEATATDYHTTSHPGTHKVYVELQGGRWMEAARWVQLEENLGENGAWGRPHLSHLTFWSLLELRRVFTKGTVLLDLQETSLAGVANQLLDRFIFEDQIRPQDREELLRALLLKHSHAGELEALGGVKPAVLTRSGDPSQPLLPQHSSLETQLFCEQGDGGTEGHSPSGILEKIPPDSEATLVLVGRADFLEQPVLGFVRLQEAAELEAVELPVPIRFLFVLLGPEAPHIDYTQLGRAAATLMSERVFRIDAYMAQSRGELLHSLEGFLDCSLVLPPTDAPSEQALLSLVPVQRELLRRRYQSSPAKPDSSFYKGLDLNGGPDDPLQQTGQLF
stoichiometry N (AUC): 2

B7: cdB3 ΔL1: mutant cdB3 with loop 1 (residues 63–73) replaced by a diglycine bridge (protein)
chain: B6 chain
modifications: left off: His6, C-terminal, kept
affinity for immobilized GST-ankyrin by dot blot (in words) (GST-ankyrin): no affinity for ankyrin

B8: ΔL2 cdb3: mutant cdB3 with a diglycine bridge in place of loop 2 (residues 175–185) (protein)
chain: MEELQDDYEDMMEENLEQEEYEDPDIPESQMEEPAAHDTEATATDYHTTSHPGTHKVYVELQELVMDEKNQELRWMEAARWVQLEENLGENGAWGRPHLSHLTFWSLLELRRVFTKGTVLLDLQETSLAGVANQLLDRFIFEDQIRPQDREELLRALLLKHSHAGELEALGGVKGGQPLLPQHSSLETQLFCEQGDGGTEGHSPSGILEKIPPDSEATLVLVGRADFLEQPVLGFVRLQEAAELEAVELPVPIRFLFVLLGPEAPHIDYTQLGRAAATLMSERVFRIDAYMAQSRGELLHSLEGFLDCSLVLPPTDAPSEQALLSLVPVQRELLRRRYQSSPAKPDSSFYKGLDLNGGPDDPLQQTGQLF
modifications: left off: His6, C-terminal, kept
affinity for GST-ankyrin (in words) (GST-D3D4-ankyrin [4]): no affinity could be detected

— PMC3448790 (Biochemistry, 2012)
